In ChEMBL document CHEMBL1125920, “Synthesis and biological activity of 5-alkyl-1,7,8-trisubstituted-6-fluoroquinoline-3-carboxylic acids” (1991):
Converted amounts (≈) assume the structure as drawn.

Key:
[1] = system: Enterobacter cloacae; assay: Antibacterial activity against gram negative organism, […] (MA2646); assay type: functional
[2] = system: Escherichia coli; assay: Antibacterial activity was determined against gram negative organism, E. coli(vogel); assay type: functional
Outline: (§1)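 MIC by standard microtitration against a panel of 10 representative Gram-negative and Gram-positive organisms; values reported in µg/mL.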

[3] = system: Klebsiella pneumoniae; assay: Antibacterial activity was determined against gram negative organism, K. pneumoniae (MGH-2); assay type: functional; outline: as §1
[4] = system: Pseudomonas aeruginosa; assay: Antibacterial activity was determined against gram negative organism, Pseudomonas aeruginosa (UI-18); assay type: functional; outline: as §1
[5] = system: Bacteria; assay: Antibacterial activity was determined against gram negative organism, Providencia rettgeri. (M1771); assay type: functional; outline: as §1
[6] = system: Streptococcus pneumoniae; assay: Antibacterial activity was determined against gram positive organism, Streptococcus pneumoniae (SV-1); assay type: functional; outline: as §1
[7] = system: Enterococcus faecalis; assay: Antibacterial activity was determined against gram positive organism, Streptococcus faecalis (MGH-2); assay type: functional; outline: as §1
[8] = system: Streptococcus pyogenes; assay: Antibacterial activity was determined against gram positive organism, Streptococcus pyogenes (C203); assay type: functional; outline: as §1
[9] = system: Staphylococcus aureus; assay: Antibacterial activity was determined against gram positive organism, Staphylococcus aureus (H228); assay type: functional; outline: as §1
[10] = system: Staphylococcus aureus; assay: Antibacterial activity was determined against gram positive organism, Staphylococcus aureus (UC76); assay type: functional; outline: as §1
[11] = MIC ratio measured as the mean MICs of gram-negative bacteria; assay type: functional
Outline: (§2)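 Geometric mean of the MICs (µg/mL) over the Gram-negative or the Gram-positive strains of the 10-organism microtitration panel, calculated separately for each class.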

[12] = MIC ratio measured as the mean MICs of gram-positive bacteria; assay type: functional; outline: as §2
[13] = target: DNA gyrase (Escherichia coli) (UniProt P0AES6+P0AES4)

SMILES | MIC [1] [µg/mL] | MIC [2] [µg/mL] | MIC [3] [µg/mL] | MIC [4] [µg/mL] | MIC [5] [µg/mL] | MIC [6] [µg/mL] | MIC [7] [µg/mL] | MIC [8] [µg/mL] | MIC [9] [µg/mL] | MIC [10] [µg/mL] | Ratio [11] | Ratio [12] | DNA cleavage [13] [µg/mL]
CCn1cc(C(=O)O)c(=O)c2cc(F)c(N3CCC(N)C3)c(F)c21 (configuration not stated) | 0.1 (≈ 0.296 µM) | 0.1 (≈ 0.296 µM) | 0.2 (≈ 0.593 µM) | 0.4 (≈ 1.19 µM) | 0.2 (≈ 0.593 µM) | 0.4 (≈ 1.19 µM) | 0.4 (≈ 1.19 µM) | 0.2 (≈ 0.593 µM) | 0.4 (≈ 1.19 µM) | 0.1 (≈ 0.296 µM) | 0.17 | 0.27 | 2.5
CCn1cc(C(=O)O)c(=O)c2cc(F)c(N3CCC(N)C3)cc21 (configuration not stated) | 0.1 (≈ 0.313 µM) | 0.1 (≈ 0.313 µM) | 0.2 (≈ 0.626 µM) | 0.8 (≈ 2.51 µM) | 0.2 (≈ 0.626 µM) | 0.4 (≈ 1.25 µM) | 0.8 (≈ 2.51 µM) | 0.4 (≈ 1.25 µM) | 0.8 (≈ 2.51 µM) | 0.1 (≈ 0.313 µM) | 0.2 | 0.4 | 2.5
CCn1cc(C(=O)O)c(=O)c2cc(F)c(N3CC(C)NC(C)C3)cc21 (configuration not stated) | 0.2 (≈ 0.576 µM) | 0.2 (≈ 0.576 µM) | 0.4 (≈ 1.15 µM) | 6.3 (≈ 18.1 µM) | 0.8 (≈ 2.3 µM) | 1.6 (≈ 4.61 µM) | 1.6 (≈ 4.61 µM) | 1.6 (≈ 4.61 µM) | 1.6 (≈ 4.61 µM) | 0.4 (≈ 1.15 µM) | 0.6 | 1.21 | 
Cc1c(F)c(N2CCC(N)C2)c(Cl)c2c1c(=O)c(C(=O)O)cn2C1CC1 (configuration not stated) | 0.05 (≈ 0.132 µM) | 0.013 (≈ 0.0342 µM) | 0.05 (≈ 0.132 µM) | 0.2 (≈ 0.527 µM) | 0.05 (≈ 0.132 µM) | 0.025 (≈ 0.0658 µM) | 0.05 (≈ 0.132 µM) | 0.05 (≈ 0.132 µM) | 0.025 (≈ 0.0658 µM) | 0.013 (≈ 0.0342 µM) | 0.05 | 0.029 | 0.3
CCn1cc(C(=O)O)c(=O)c2c(C)c(F)c(N3CCC(N)C3)c(F)c21 (configuration not stated) | 0.05 (≈ 0.142 µM) | 0.05 (≈ 0.142 µM) | 0.2 (≈ 0.569 µM) | 1.6 (≈ 4.55 µM) | 0.4 (≈ 1.14 µM) | 1.6 (≈ 4.55 µM) | 0.8 (≈ 2.28 µM) | 3.1 (≈ 8.82 µM) | 0.4 (≈ 1.14 µM) | 0.1 (≈ 0.285 µM) | 0.2 | 0.69 | 3
Cc1c(F)c(N2CCC(N)C2)cc2c1c(=O)c(C(=O)O)cn2-c1ccc(F)cc1F (configuration not stated) | 0.05 (≈ 0.12 µM) | 0.05 (≈ 0.12 µM) | 0.1 (≈ 0.24 µM) | 0.8 (≈ 1.92 µM) | 0.2 (≈ 0.479 µM) | 0.025 (≈ 0.0599 µM) | 0.1 (≈ 0.24 µM) | 0.05 (≈ 0.12 µM) | 0.05 (≈ 0.12 µM) | 0.013 (≈ 0.0311 µM) | 0.13 | 0.038 | 0.37
Cc1c(F)c(N2CCNCC2)cc2c1c(=O)c(C(=O)O)cn2-c1ccc(F)cc1F | 0.05 (≈ 0.12 µM) | 0.05 (≈ 0.12 µM) | 0.1 (≈ 0.24 µM) | 0.8 (≈ 1.92 µM) | 0.2 (≈ 0.479 µM) | 0.05 (≈ 0.12 µM) | 0.2 (≈ 0.479 µM) | 0.1 (≈ 0.24 µM) | 0.1 (≈ 0.24 µM) | 0.025 (≈ 0.0599 µM) | 0.13 | 0.076 | 3
CCc1c(F)c(N2CCNC(C)C2)cc2c1c(=O)c(C(=O)O)cn2C1CC1 (configuration not stated) | 0.8 (≈ 2.14 µM) | 0.4 (≈ 1.07 µM) | 1.6 (≈ 4.28 µM) | 6.3 (≈ 16.9 µM) | 6.3 (≈ 16.9 µM) | 12.5 (≈ 33.5 µM) | > 25 | 25 (≈ 66.9 µM) | 6.3 (≈ 16.9 µM) | 3.1 (≈ 8.3 µM) | 1.83 | 10.9 | 
CCNCC1CCN(c2cc3c(cc2F)c(=O)c(C(=O)O)cn3-c2ccc(F)cc2F)C1 (configuration not stated) | 0.4 (≈ 0.898 µM) | 0.2 (≈ 0.449 µM) | 0.8 (≈ 1.8 µM) | 3.1 (≈ 6.96 µM) | 1.6 (≈ 3.59 µM) | 0.1 (≈ 0.224 µM) | 0.2 (≈ 0.449 µM) | 0.1 (≈ 0.224 µM) | 0.1 (≈ 0.224 µM) | 0.025 (≈ 0.0561 µM) | 0.79 | 0.087 | 
CC1(CN)CCN(c2cc3c(cc2F)c(=O)c(C(=O)O)cn3C2CC2)C1 (configuration not stated) | 0.8 (≈ 2.23 µM) | 0.2 (≈ 0.556 µM) | 0.4 (≈ 1.11 µM) | 0.8 (≈ 2.23 µM) | 0.8 (≈ 2.23 µM) | 0.025 (≈ 0.0696 µM) | 0.1 (≈ 0.278 µM) | 0.05 (≈ 0.139 µM) |  |  | 0.53 | 0.044 | 3
CCn1cc(C(=O)O)c(=O)c2c(C)c(F)c(N3CC(C)NC(C)C3)cc21 (configuration not stated) | 0.4 (≈ 1.11 µM) | 0.2 (≈ 0.553 µM) | 0.8 (≈ 2.21 µM) | 3.1 (≈ 8.58 µM) | 1.6 (≈ 4.43 µM) | 1.6 (≈ 4.43 µM) | 1.6 (≈ 4.43 µM) | 3.1 (≈ 8.58 µM) | 1.6 (≈ 4.43 µM) | 0.2 (≈ 0.553 µM) | 0.79 | 1.2 | 8.8
CCn1cc(C(=O)O)c(=O)c2cc(F)c(N3CCNCC3)cc21 [NORFLOXACIN] |  |  |  |  | 0.025 (≈ 0.0783 µM) |  |  |  |  |  | 0.057 | 0.61 | 1
